# Several values for one entry are separate records, joined by “and”; a condition that tells them apart may be missing. Identical values can stand only once.
# Experiments:
# Assay type in all cases: toxicity, cell-based
# Fibroblast [1] = assay: Multiplex assay against human fibroblast; conditions: 10 µM, compound concentration 10 uM
# Summary of the method: (§1)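 With compound added, live cells were imaged on a CQ1 microscope at 37°C and 5% CO2; staining with Hoechst33342, BioTracker Green Microtubule Cytoskeleton Dye, MitoTracker Red and Annexin V Alexa Fluor 680 had been done at seeding. The CellPathfinder machine-learning gating scheme split cells into Hoechst high-intensity objects or normal cells, normal cells into healthy, pyknosed or fragmented nuclei, and pyknosed cells into mitotic or apoptotic. The tubulin, mitochondrial-mass and membrane-permeability phenotypes are per cents of healthy-nucleus cells.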
# U2OS = assay: Multiplex assay against U2OS; conditions: human, 10 µM, compound concentration 10 uM; summary of the method: as §1
# Fibroblast [2] = assay: Incucyte cell viability with human fibroblast; conditions: 10 µM, compound concentration 10 uM; further: filed as whole numbers so only -1 and 0 and 1 occur
smiles,measurement,setting,value
CN1CCN(C(=O)C(C)(C)c2ccc(C(=O)Nc3cn4cc(-c5ccncc5)ccc4n3)cc2)CC1 [T3-CLK],Population Tubulin-Different-Phenotype (%),"Fibroblast [1]; 24 h, replicate 2",33% and 88% and 50%
same,Total Cell Count,"Fibroblast [1]; 24 h, replicate 2",53 and 57 and 76
same,Population Apoptotic (%),"Fibroblast [1]; 48 h, replicate 1",52%
same,Population Fragmented Nuclei (%),"Fibroblast [1]; 48 h, replicate 1",52%
same,Population Healthy Nuclei (%),"Fibroblast [1]; 48 h, replicate 1",32%
same,Population Hoechst High Intensity Objects (%),"Fibroblast [1]; 48 h, replicate 1",17%
same,Population Membrane Permeable-Phenotype (%),"Fibroblast [1]; 48 h, replicate 1",32%
same,Population Mitochondria Different-Phenotype (%),"Fibroblast [1]; 48 h, replicate 1",20%
same,Population Mitotic Cells (%),"Fibroblast [1]; 48 h, replicate 1",47%
same,Population Normal (%),"Fibroblast [1]; 48 h, replicate 1",82%
same,Population Pyknosed Nuclei (%),"Fibroblast [1]; 48 h, replicate 1",15%
same,Population Tubulin-Different-Phenotype (%),"Fibroblast [1]; 48 h, replicate 1",76%
same,Total Cell Count,"Fibroblast [1]; 48 h, replicate 1",162
same,Population Apoptotic (%),"Fibroblast [1]; 48 h, replicate 2",63%
same,Population Fragmented Nuclei (%),"Fibroblast [1]; 48 h, replicate 2",38%
same,Population Healthy Nuclei (%),"Fibroblast [1]; 48 h, replicate 2",49%
same,Population Hoechst High Intensity Objects (%),"Fibroblast [1]; 48 h, replicate 2",6%
same,Population Membrane Permeable-Phenotype (%),"Fibroblast [1]; 48 h, replicate 2",47%
same,Population Mitochondria Different-Phenotype (%),"Fibroblast [1]; 48 h, replicate 2",15%
same,Population Mitotic Cells (%),"Fibroblast [1]; 48 h, replicate 2",36%
same,Population Normal (%),"Fibroblast [1]; 48 h, replicate 2",93%
same,Population Pyknosed Nuclei (%),"Fibroblast [1]; 48 h, replicate 2",12%
same,Population Tubulin-Different-Phenotype (%),"Fibroblast [1]; 48 h, replicate 2",65%
same,Total Cell Count,"Fibroblast [1]; 48 h, replicate 2",95
same,Population Apoptotic (%),"U2OS; 12 h, replicate 1",37% and 22%
same,Population Healthy Nuclei (%),"U2OS; 12 h, replicate 1",90% and 71% and 89%
same,Population Hoechst High Intensity Objects (%),"U2OS; 12 h, replicate 1",5%
same,Population Mitotic Cells (%),"U2OS; 12 h, replicate 1",62% and 77%
same,Population Normal (%),"U2OS; 12 h, replicate 1",94%
same,Population Pyknosed Nuclei (%),"U2OS; 12 h, replicate 1",10% and 7%
same,Total Cell Count,"U2OS; 12 h, replicate 1",128 and 143 and 333
same,Population Healthy Nuclei (%),"U2OS; 12 h, replicate 2",88% and 70% and 87%
same,Population Hoechst High Intensity Objects (%),"U2OS; 12 h, replicate 2",6% and 7% and 9%
same,Population Membrane Permeable-Phenotype (%),"U2OS; 12 h, replicate 2",62% and 21% and 25%
same,Population Mitotic Cells (%),"U2OS; 12 h, replicate 2",50% and 100% and 66%
same,Population Normal (%),"U2OS; 12 h, replicate 2",93% and 92% and 90%
same,Population Pyknosed Nuclei (%),"U2OS; 12 h, replicate 2",5% and 11% and 3%
same,Population Apoptotic (%),"U2OS; 24 h, replicate 1",36% and 62% and 33%
same,Population Fragmented Nuclei (%),"U2OS; 24 h, replicate 1",11% and 21% and 8%
same,Population Healthy Nuclei (%),"U2OS; 24 h, replicate 1",81% and 64% and 77%
same,Population Hoechst High Intensity Objects (%),"U2OS; 24 h, replicate 1",5% and 10% and 6%
same,Population Membrane Permeable-Phenotype (%),"U2OS; 24 h, replicate 1",52% and 26% and 34%
same,Population Mitotic Cells (%),"U2OS; 24 h, replicate 1",63% and 37% and 66%
same,Population Normal (%),"U2OS; 24 h, replicate 1",94% and 90% and 93%
same,Population Pyknosed Nuclei (%),"U2OS; 24 h, replicate 1",6% and 13% and 14%
same,Total Cell Count,"U2OS; 24 h, replicate 1",137 and 141 and 262
same,Population Apoptotic (%),"U2OS; 24 h, replicate 2",50% and 22%
same,Population Fragmented Nuclei (%),"U2OS; 24 h, replicate 2",29% and 22% and 15%
same,Population Healthy Nuclei (%),"U2OS; 24 h, replicate 2",58% and 66% and 70%
same,Population Hoechst High Intensity Objects (%),"U2OS; 24 h, replicate 2",12% and 9%
same,Population Membrane Permeable-Phenotype (%),"U2OS; 24 h, replicate 2",17% and 19%
same,Population Mitotic Cells (%),"U2OS; 24 h, replicate 2",50% and 77%
same,Population Normal (%),"U2OS; 24 h, replicate 2",87%
same,Population Pyknosed Nuclei (%),"U2OS; 24 h, replicate 2",11%
same,Population Apoptotic (%),"U2OS; 48 h, replicate 1",73%
same,Population Fragmented Nuclei (%),"U2OS; 48 h, replicate 1",34%
same,Population Healthy Nuclei (%),"U2OS; 48 h, replicate 1",15%
same,Population Hoechst High Intensity Objects (%),"U2OS; 48 h, replicate 1",16%
same,Population Membrane Permeable-Phenotype (%),"U2OS; 48 h, replicate 1",56%
same,Population Mitochondria Different-Phenotype (%),"U2OS; 48 h, replicate 1",87%
same,Population Mitotic Cells (%),"U2OS; 48 h, replicate 1",26%
same,Population Normal (%),"U2OS; 48 h, replicate 1",83%
same,Population Pyknosed Nuclei (%),"U2OS; 48 h, replicate 1",50%
same,Population Tubulin-Different-Phenotype (%),"U2OS; 48 h, replicate 1",100%
same,Total Cell Count,"U2OS; 48 h, replicate 1",145
same,Population Apoptotic (%),"U2OS; 48 h, replicate 2",61%
same,Population Fragmented Nuclei (%),"U2OS; 48 h, replicate 2",28%
same,Population Healthy Nuclei (%),"U2OS; 48 h, replicate 2",36%
same,Population Hoechst High Intensity Objects (%),"U2OS; 48 h, replicate 2",23%
same,Population Membrane Permeable-Phenotype (%),"U2OS; 48 h, replicate 2",63%
same,Population Mitochondria Different-Phenotype (%),"U2OS; 48 h, replicate 2",81%
same,Population Mitotic Cells (%),"U2OS; 48 h, replicate 2",38%
same,Population Normal (%),"U2OS; 48 h, replicate 2",76%
same,Population Pyknosed Nuclei (%),"U2OS; 48 h, replicate 2",35%
same,Population Tubulin-Different-Phenotype (%),"U2OS; 48 h, replicate 2",90%
same,Total Cell Count,"U2OS; 48 h, replicate 2",57
same,Growth Rate,"Fibroblast [2]; 0 h, replicate number 2, timepoint 0 hours",0
same,Growth Rate,"Fibroblast [2]; 18 h, replicate number 1, timepoint 18 hours",1
same,Growth Rate,"Fibroblast [2]; 24 h, replicate number 1, timepoint 24 hours",1
